A selection: hits, their analogues and other compounds. The true share with any hit is near 1.8%.
Rev-RRE block – HIV-1 Rev-RRE binding inhibitors, primary screen, biochemical, FRET, protein-RNA interaction | P05866 | Rev peptide-RRE RNA binding | inhibition, % at 8 µM | 97,000 compounds, 0.79% hits | AID 704, 2007;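 active = inhibition above the screen-wide mean plus 3 SD, cut at about 35% in these data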;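 also: 0% = median DMSO wells and 100% = median Neomycin B control wells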
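Assay system: Labelled RRE RNA duplex and labelled Rev peptide | Times: 5 min preincubation and 15 min binding, 25 °C | Detection: FRET, ex 480 nm, em 540 and 671 nm | Evaluation: % inhibition of FRET ratio versus controls | Benchmarks: DMSO wells as 0% and neomycin B wells as 100% inhibition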
PTPN22 inh 2 – PTPN22 phosphatase inhibitors, primary screen, biochemical, DiFMUP fluorescence, 2 µM; inhibition, % at 2 µM; Tyrosine-protein phosphatase non-receptor type 22 (Homo sapiens), Q9Y2R2; 96,000 compounds, 0.21% hits; recombinant LYP catalytic domain; AID 640, 2007;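 active = inhibition at 2 µM at or above a set limit, the screen mean plus 3 SD, cut at about 24% in these data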;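 also: 0% = DMSO with enzyme and 100% = enzyme fully blocked by orthovanadate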
Target sequence (Q9Y2R2 whole entry, looked up, the tested form may be a part): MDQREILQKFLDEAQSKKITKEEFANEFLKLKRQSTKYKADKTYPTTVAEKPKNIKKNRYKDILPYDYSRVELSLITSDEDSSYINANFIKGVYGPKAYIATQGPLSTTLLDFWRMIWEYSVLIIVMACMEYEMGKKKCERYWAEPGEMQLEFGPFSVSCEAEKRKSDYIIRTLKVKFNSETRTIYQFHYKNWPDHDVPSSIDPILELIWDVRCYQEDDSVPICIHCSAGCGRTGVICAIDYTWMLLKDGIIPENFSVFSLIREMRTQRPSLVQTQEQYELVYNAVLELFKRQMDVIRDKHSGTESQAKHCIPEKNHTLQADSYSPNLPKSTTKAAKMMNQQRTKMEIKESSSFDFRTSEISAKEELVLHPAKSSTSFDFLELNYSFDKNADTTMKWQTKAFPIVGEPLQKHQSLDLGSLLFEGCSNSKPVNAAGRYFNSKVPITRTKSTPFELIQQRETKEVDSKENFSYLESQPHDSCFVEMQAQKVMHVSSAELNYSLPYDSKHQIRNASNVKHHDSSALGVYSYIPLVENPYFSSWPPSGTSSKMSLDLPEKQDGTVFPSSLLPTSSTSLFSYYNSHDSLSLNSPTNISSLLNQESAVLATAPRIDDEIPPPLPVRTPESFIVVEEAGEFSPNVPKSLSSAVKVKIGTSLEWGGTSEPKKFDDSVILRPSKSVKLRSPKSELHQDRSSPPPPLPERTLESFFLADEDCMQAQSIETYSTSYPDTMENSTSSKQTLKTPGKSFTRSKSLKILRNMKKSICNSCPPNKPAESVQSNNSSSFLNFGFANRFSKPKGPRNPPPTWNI
PTPN22 act – LYP phosphatase activators, primary screen, biochemical, DiFMUP fluorescence, 2 µM; activation, % at 2 µM; AID 697, 2007; recombinant LYP; 0 = plate median, 100 = signal doubled; 96,000 compounds, 0.11% hits; Tyrosine-protein phosphatase non-receptor type 22 (Homo sapiens), Q9Y2R2;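 active = activation at 2 µM above a set limit, the mean plus 5 SD, cut at about 37% in these data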
PTK2B oligo ant – antagonists of Pyk2 self-association, primary screen, Q293 cells, FERM NanoBiT luminescence, HTS; stronger effect = lower value; 99,000 compounds, 0.83% hits; z-score (the deposit names both 25 µM and 10 µM); Protein-tyrosine kinase 2-beta (Homo sapiens), Q14289;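 active = Z-score of -3 or lower, scaled per plate to the spread of control and sample wells; inactive = z-score above -3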;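 also: negative z-score means lost luminescence so less FERM oligomerization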
LYP act confirm – retest of PTPN22 activators, confirmation, biochemical, DiFMUP fluorescence, single concentration. shares compounds with PTPN22 act. Recombinant LYP, activation; zero set by plate's median compound well. activation, % at 2 µM. 100 tested, under 10 active. AID 1031, 2008; call rule not given here
* hit, by the source's call; . = no result given; [ ] = remark or other dose.

SMILES	Rev-RRE block	PTPN22 inh 2	PTPN22 act	PTK2B oligo ant	others
O=c1[nH]c(=S)n(Cc2ccc(F)cc2)c(O)c1/C=N/N1CCCCCC1	.	.	.	0.25
C=CCn1c(O)c(C(C)=NCc2cc(OC)cc(OC)c2)c(=O)[nH]c1=O	3.4	5.8	-7.8	-0.83
Cc1ccccc1-n1c(O)c(C=Nc2ccc(N(C)C)cc2)c(=O)[nH]c1=O	41.3*	6.8	-8.6	-1.03
COc1ccc2nc(/N=C/c3c(O)n(-c4cccc(Cl)c4)c(=O)[nH]c3=O)sc2c1	35.9*	-2.0	4.8	0.25
CN(C)c1ccc(N=Cc2c(O)n(CCC3=CCCCC3)c(=O)[nH]c2=O)cc1	9.6	6.6	-9.1	-3.42*
CN1CCc2c(c(N3CCCCC3)nc3n[nH]c(N)c23)C1	4.3	-13.1	8.4	-0.87
CCN(CC)c1ccc(N=Cc2c(O)n(-c3ccc(OC)cc3)c(=O)[nH]c2=O)cc1	72.1*	-2.2	2.2	-1.84
CC(C)(C)OC(=O)c1c(N)n(Cc2ccco2)c2nc3ccccc3nc12	33.5	-9.1	8.9	0.69
O=c1[nH]c(=O)n(CCC2=CCCCC2)c(O)c1C=NCCN1CCNCC1	23.0	-0.8	0.4	0.69
CN(C)CCN=Cc1c(O)n(-c2cccc(C(F)(F)F)c2)c(=O)[nH]c1=O	.	.	.	0.87
CCC1(CCc2ccncc2)C(=O)NC(=O)NC1=O	1.0	-14.8	17.5	-0.19
Cn1ncnc2c(=O)n(C)c(=O)nc1-2	.	.	.	-3.27*
O=C(O)c1c[nH]c2ccc(S(=O)(=O)N(CCCl)CCCl)cc12	-3.1	7.2	-5.1	0.59
Cc1cc2c(C(F)(F)F)cc(=O)oc2c2c1NCCC2	129.8*[fluorescence artefact?]	-3.6	1.8	0.38
CCN(CC)c1ccc(N=Cc2c(O)n(CCC3=CCCCC3)c(=O)[nH]c2=O)cc1	41.6*	7.5	-9.9	-1.75
Cc1cccc(N=Cc2c(O)n(-c3ccccc3C)c(=O)[nH]c2=O)c1	14.2	-2.5	3.0	0.92
CN1CCc2nc(N)c(C#N)c(-c3ccccc3)c2C1	45.9*	18.0	-14.6	1.22
CCC12CN3CC(CC)(CN(C1)C3c1cccnc1)C2=O (stereo not given)	-1.7	-3.4	0.6	0.72
CCOC(=O)c1c(C)n(COCCO)c2ccc(O)cc12	-1.3	-2.9	2.5	1.1
O=C(c1ccccc1F)c1cn(CC(=O)N2CCOCC2)c2ccccc12	-1.1	-3.3	5.4	0.92
CNC(=O)Oc1ccc2c(c1)C(=O)c1ccccc1CO2	1.9	-10.4	11.4	-0.36
O=C(N/N=C1/CN2CCC1CC2)c1cc2ccccc2cc1O	11.5	-0.5	0.3	-0.54
CCCCCCN=Cc1c(O)n(C)c(=O)n(C)c1=O	0.9	7.4	-6.1	0.45
C=CCn1c(O)c(C=Nc2ccc(N(CC)CC)cc2)c(=O)[nH]c1=O	56.2*	-25.3	26.9	-0.78
CCOC(=O)c1c(C)n(Cc2ccc3c(c2)OCO3)c2ccc(O)cc12	12.2	-2.1	3.3	-3.28*
SMILES	Rev-RRE block	PTPN22 inh 2	PTPN22 act	PTK2B oligo ant	others
O=c1[nH]c(CN2CC=C(c3ccccc3)CC2)nc2cc(C(F)(F)F)ccc12	44.5*	-2.8	2.3	-0.82
CN1C(=O)C(=Cc2ccc(N3CCCCCC3)o2)C(=O)N(C)C1=S	123.8*[fluorescence artefact?]	9.3	-6.0	-1.01
O=C(Cn1cc(C(=O)c2ccccc2F)c2ccccc21)NCc1ccco1	1.3	-2.0	-0.6	-3.23*
C=CCNC(=O)c1c(N)n(Cc2ccco2)c2nc3ccccc3nc12	50.0*	7.4	-3.8	0.65
CCN(CC)c1ccc(/C=C2/C(=O)NC(=O)N(CC3CCCO3)C2=O)cc1 (stereo not given)	89.5*[fluorescence artefact?]	9.7	-6.0	-0.33
CCCC(=O)c1c(O)[nH]c(=O)[nH]c1=O	4.8	-12.5	10.3	0.91
NC(=O)Nc1ccc(C(=O)OCC(=O)Nc2ccc(Cl)cc2C(=O)c2ccccc2)cc1	.	.	.	-0.61
CN1C(=O)C(=Cc2ccccc2Oc2ccc(Cl)c(F)c2)C(=O)N(C)C1=O	8.9	-8.4	11.9	-4.45*
Cc1sc2ncn(CC(=O)NCCCC(=O)N3CCC4(CC3)OCCO4)c(=O)c2c1C	1.1	3.7	-5.7	0.19
COc1ccccc1-n1c(O)c(C=Nc2c(C)n(C)n(-c3ccccc3)c2=O)c(=O)[nH]c1=O	.	.	.	-0.34
CCCCN1C(=O)/C(=C/c2ccc(N(C)C)cc2)C(=O)N(Cc2ccco2)C1=O	53.0*	-3.6	6.1	0.76
CCOc1ccc(-n2c(O)c(C=Nc3ccc(N4CCOCC4)cc3)c(=O)[nH]c2=O)cc1	12.8	2.0	0.9	-1.87
C1=C(c2c[nH]c3ccccc23)CCNC1	99.2*[fluorescence artefact?]	-16.6	17.2	.
O=C1NC(=O)N(Cc2ccccc2Cl)C(=O)/C1=C/N1CCOCC1	16.1	-43.4	43.3*	0.83	LYP act confirm=3.9
CC(C)N1CC=C(c2c[nH]c3ccccc23)CC1	-3.1	-3.1	1.6	1.16
Nc1c(C(=O)NCCN2CCOCC2)c2nc3ccccc3nc2n1Cc1ccco1	44.9*	-1.5	0.9	-0.4
CCOC(=O)c1c(C)n(Cc2ccco2)c2ccc(O)cc12	7.9	8.3	-8.8	-1.39
CCN(CC)c1ccc(N=Cc2c(O)n(-c3ccc(Cl)cc3)c(=O)[nH]c2=O)cc1	30.9	-0.6	3.0	-1.3
CCOP(=O)(OCC)C(NC(C)=O)C(Cl)(Cl)Cl (stereo not given)	9.8	4.0	-1.4	-0.06
COC(=O)c1c(C)n(Cc2ccc3c(c2)OCO3)c2ccc(O)cc12	10.2	-6.5	4.7	-4*
Cc1ccc(-n2c(O)c(C=Nc3ccc(S(=O)(=O)N(C)C)cc3)c(=O)[nH]c2=O)cc1	16.7	-1.6	3.4	0.16
C=CCn1c(O)c(C=NCCN(C)C)c(=O)[nH]c1=O	37.8*	4.2	-4.9	1.87
COCCNC(=O)c1c(N)n(Cc2ccco2)c2nc3ccccc3nc12	36.0*	2.0	1.9	0.95
CC/C(=C\C=C\[C@@H]1C=C[C@@H]2CCC[C@H]2[C@@H]1C(=O)c1ccc[nH]1)[C@@H]1O[C@@H]([C@@H](C)C(=O)O)CC[C@@H]1C	-0.1	25.4*	-25.8	.
CCOC(=O)c1c(N)n(CCN2CCCCC2)c2nc3ccccc3nc12	37.7*	-4.9	2.6	1.06
C=CCn1c(O)c(C=NCCN2CCNCC2)c(=O)[nH]c1=O	9.2	9.9	-8.5	-0.68
O=c1cc(C(F)(F)F)c2cc3c4c(c2o1)CCCN4CCC3	131.6*[fluorescence artefact?]	-2.2	2.2	-0.5
